Measured values from ChEMBL document CHEMBL5316310, “Discovery of MK-8189, a Highly Potent and Selective PDE10A Inhibitor for the Treatment of Schizophrenia” (J Med Chem, 2023).
In brackets after ≈: the same amount, converted by molar mass.

Columns and labels:
[1] = In vivo receptor occupancy at PDE10A receptor in rat striatum at 0.25 mg/kg, po measured after 1 hr; format: functional
Method in brief: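 Striatal PDE10A occupancy in rats given the compound orally during the novel object recognition test. Occupancy was not measured directly but derived from plasma concentration taken 1 h post dose. n = 4/group, reported as mean (SEM).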

[2] = biological target: T1, cAMP and cAMP-inhibited cGMP 3',5'-cyclic phosphodiesterase 10A (Homo sapiens, UniProt Q9Y233); test: Inhibition of human PDE10A2 transfected in human AD293 cells cytosolic fraction using cAMP as substrate by fluorescence polarization assay; format: subcellular, Cytosol
[3] = Plasma clearance in Rhesus monkey at 0.5 mg/kg, iv by LC-MS/MS analysis; format: ADME, organism-based, Macaca mulatta
Method in brief: (§1)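 IV bolus in DMSO/PEG400 (1:1). Male Wistar–Hannover rats (n = 3, ~300 g): 2 mg/kg via jugular cannula, sampled 0.03–24 h. Male rhesus (n = 3): 0.5 mg/kg into saphenous or cephalic vein, sampled to 24 h. Plasma (EDTA) analysed by LC-MS/MS after acetonitrile precipitation. Non-compartmental analysis; CL = dose/AUC0-inf; t1/2 from log-linear regression of the terminal phase. Values are means.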

[4] = Selectivity ratio of Ki for N-terminal GST-tagged human recombinant PDE5A1 (1 to 875 residues) expressed in baculovirus-infected Sf9 cells to Ki for human PDE10A2 transfected in human AD293 cells cytosolic fraction
[5] = Aqueous solubility of the compound at pH 7; format: physicochemical; details: buffer
[6] = Lipophilicity, log D of the compound; format: physicochemical; details: octanol/water
[7] = Plasma concentration in rat at 0.08 mg/kg, po measured after 1 hr; format: ADME, organism-based
Method in brief: (§2)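 Rat novel object recognition (episodic memory) study, orally dosed. Plasma drawn 1 h post dose at end of the experiment for compound level. n = 4/group, reported as mean (SEM).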

[8] = Protein binding in human plasma; format: ADME, cell-free
[9] = biological target: T1, cAMP and cAMP-inhibited cGMP 3',5'-cyclic phosphodiesterase 10A; test: Binding affinity to human full length His-tagged PDE10A2 assessed as on-rate constant by surface plasmon resonance analysis
[10] = Selectivity ratio of Ki for N-terminal GST-tagged human recombinant PDE4A1A (1 to 647 residues) expressed in baculovirus-infected Sf9 cells to Ki for human PDE10A2 transfected in human AD293 cells cytosolic fraction
P-gp (ABCB1) = P-gp (ABCB1) (Rattus norvegicus, UniProt P43245); test: Substrate activity at rat P-gp assessed as efflux ratio; format: ADME
[11] = Selectivity ratio of Ki for N-terminal GST-tagged human recombinant PDE11A4 (1 to 943 residues) expressed in baculovirus-infected Sf9 cells to Ki for human PDE10A2 transfected in human AD293 cells cytosolic fraction
[12] = Unbound plasma clearance in rat; format: ADME; details: in vivo
Method in brief: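 Rat unbound clearance (CLu) was calculated by dividing the measured rat plasma clearance by the rat plasma free fraction.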

[13] = Half life in Rhesus monkey at 0.5 mg/kg, iv by LC-MS/MS analysis; format: ADME, organism-based, Macaca mulatta; details: in vivo; method in brief: as §1
[14] = biological target: T1, cAMP and cAMP-inhibited cGMP 3',5'-cyclic phosphodiesterase 10A; test: Reversible binding affinity to human full length His-tagged PDE10A2 assessed as half-life on the enzyme measured at 25 degC by surface plasmon resonance analysis
[15] = Plasma concentration in MK-801-induced psychosis rat model at 0.25 mg/kg, po administered 1 hr prior to MK-801 administration and measured after 90 mins; format: ADME, organism-based; details: time 150 min
Method in brief: (§3)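 Rats dosed orally, then MK-801 1 h later; locomotor activity recorded over 90 min. Plasma drawn 2.5 h post dose at end of the study and assayed for compound. n = 8/group, reported as mean (SEM).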

[16] = Toxicity in rat assessed as weight gain; details: in vivo
[17] = Protein binding in rat plasma assessed as unbound fraction; format: ADME, cell-free
Rattus norvegicus = test: Anti-psychotic activity in rat assessed as inhibition of MK-801-induced hyperlocomotion administered orally 1 hr prior to MK-801 administration and measured for 90 mins; format: functional, organism-based; details: dose 0.25-0.75 mg/kg, route po, time 150.0 min
Method in brief: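 Rats given compound orally at 0.25–0.75 mg/kg 1 h before the NMDA antagonist MK-801. Total distance travelled was recorded over 90 min and compared with vehicle + MK-801 groups (p < 0.05). n = 8/group; mean ± SEM.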

[18] = In vivo receptor occupancy at PDE10A receptor in MK-801-induced psychosis rat model striatum at 0.5 mg/kg, po administered 1 hr prior to MK-801 administration and measured after 90 mins; format: functional; details: time 2.5 hrs
Method in brief: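 Rats in the MK-801 locomotor study were dosed orally at 0.25, 0.50 or 0.75 mg/kg. Plasma was taken 2.5 h post dose and drug levels measured. Striatal PDE10A occupancy was derived from plasma concentration using the [3H]MK-8193 ex vivo occupancy relation. n = 8/group; mean (SEM).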

[19] = Protein binding in monkey plasma assessed as unbound fraction; format: ADME, cell-free, Macaca mulatta; details: rhesus monkey
[20] = Selectivity ratio of Ki for N-terminal GST-tagged full length human recombinant PDE9A2 expressed in baculovirus-infected Sf9 cells to Ki for human PDE10A2 transfected in human AD293 cells cytosolic fraction
[21] = biological target: Voltage-gated inwardly rectifying potassium channel KCNH2 (Homo sapiens, UniProt Q12809); test: Displacement of MK499 from hERG; format: toxicity
[22] = Volume of distribution at steady state in Rhesus monkey at 0.5 mg/kg, iv by LC-MS/MS analysis; format: ADME, organism-based, Macaca mulatta; details: in vivo, read-out: Vdss
Method in brief: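 Three male rhesus monkeys received a 0.5 mg/kg IV bolus into the saphenous or cephalic vein, dosed from a 5 mg/mL solution in DMSO:PEG400 (1:1). EDTA plasma was collected from pre-dose to 24 h. Samples were protein-precipitated with acetonitrile and quantified by positive-ion APCI LC-MS/MS. Vdss was obtained by non-compartmental analysis as clearance × mean residence time, and values are means (n = 3).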

[23] = Plasma concentration in MK-801-induced psychosis rat model at 0.75 mg/kg, po administered 1 hr prior to MK-801 administration and measured after 90 mins; format: ADME, organism-based; details: time 150 min; method in brief: as §3
[24] = Plasma concentration in rat at 0.25 mg/kg, po measured after 1 hr; format: ADME, organism-based; method in brief: as §2
[25] = Selectivity ratio of Ki for Rhesus monkey PDE2A3 transfected in AD293 cells cytosolic fraction to Ki for human PDE10A2 transfected in human AD293 cells cytosolic fraction; format: cell-based
[26] = Plasma concentration in MK-801-induced psychosis rat model at 0.5 mg/kg, po administered 1 hr prior to MK-801 administration and measured after 90 mins; format: ADME, organism-based; details: time 150 min; method in brief: as §3
[27] = Half-life in Wistar-Hannover rat at 2 mg/kg, iv by LC-MS/MS analysis; format: ADME, organism-based; details: in vivo; method in brief: as §1
[28] = Mutagenicity in Salmonella typhimurium by Ames test; format: toxicity; details: salmonella enterica subsp. enterica serovar typhimurium
[29] = Plasma concentration in rat at 0.16 mg/kg, po measured after 1 hr; format: ADME, organism-based; method in brief: as §2

T1 sequence (Q9Y233 whole entry): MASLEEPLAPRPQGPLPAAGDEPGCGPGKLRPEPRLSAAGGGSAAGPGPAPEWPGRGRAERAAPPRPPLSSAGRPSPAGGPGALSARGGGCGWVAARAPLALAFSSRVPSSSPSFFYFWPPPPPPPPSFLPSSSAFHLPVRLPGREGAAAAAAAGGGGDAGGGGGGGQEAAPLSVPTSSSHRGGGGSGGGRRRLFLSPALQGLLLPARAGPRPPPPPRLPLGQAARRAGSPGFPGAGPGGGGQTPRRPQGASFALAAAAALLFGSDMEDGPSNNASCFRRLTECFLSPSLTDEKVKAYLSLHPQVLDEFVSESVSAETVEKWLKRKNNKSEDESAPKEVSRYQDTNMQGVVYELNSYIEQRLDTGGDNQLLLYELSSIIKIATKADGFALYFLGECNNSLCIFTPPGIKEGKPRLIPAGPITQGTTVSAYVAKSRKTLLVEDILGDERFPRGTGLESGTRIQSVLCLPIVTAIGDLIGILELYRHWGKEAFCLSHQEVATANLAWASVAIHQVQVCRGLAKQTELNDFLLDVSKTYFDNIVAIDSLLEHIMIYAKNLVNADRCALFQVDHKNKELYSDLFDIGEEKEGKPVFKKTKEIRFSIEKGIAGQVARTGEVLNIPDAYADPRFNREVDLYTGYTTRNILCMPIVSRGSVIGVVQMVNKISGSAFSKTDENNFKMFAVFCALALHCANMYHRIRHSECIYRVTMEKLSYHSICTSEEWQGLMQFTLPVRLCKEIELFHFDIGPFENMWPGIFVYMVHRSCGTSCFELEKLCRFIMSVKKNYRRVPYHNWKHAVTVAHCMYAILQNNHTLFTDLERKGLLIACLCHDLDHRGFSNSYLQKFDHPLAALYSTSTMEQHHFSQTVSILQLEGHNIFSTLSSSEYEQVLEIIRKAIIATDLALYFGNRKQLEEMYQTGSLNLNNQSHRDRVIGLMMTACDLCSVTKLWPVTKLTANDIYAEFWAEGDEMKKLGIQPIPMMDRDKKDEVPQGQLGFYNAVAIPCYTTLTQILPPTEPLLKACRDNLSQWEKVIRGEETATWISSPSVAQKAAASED
Sequence of Voltage-gated inwardly rectifying potassium channel KCNH2 (Q12809 whole entry): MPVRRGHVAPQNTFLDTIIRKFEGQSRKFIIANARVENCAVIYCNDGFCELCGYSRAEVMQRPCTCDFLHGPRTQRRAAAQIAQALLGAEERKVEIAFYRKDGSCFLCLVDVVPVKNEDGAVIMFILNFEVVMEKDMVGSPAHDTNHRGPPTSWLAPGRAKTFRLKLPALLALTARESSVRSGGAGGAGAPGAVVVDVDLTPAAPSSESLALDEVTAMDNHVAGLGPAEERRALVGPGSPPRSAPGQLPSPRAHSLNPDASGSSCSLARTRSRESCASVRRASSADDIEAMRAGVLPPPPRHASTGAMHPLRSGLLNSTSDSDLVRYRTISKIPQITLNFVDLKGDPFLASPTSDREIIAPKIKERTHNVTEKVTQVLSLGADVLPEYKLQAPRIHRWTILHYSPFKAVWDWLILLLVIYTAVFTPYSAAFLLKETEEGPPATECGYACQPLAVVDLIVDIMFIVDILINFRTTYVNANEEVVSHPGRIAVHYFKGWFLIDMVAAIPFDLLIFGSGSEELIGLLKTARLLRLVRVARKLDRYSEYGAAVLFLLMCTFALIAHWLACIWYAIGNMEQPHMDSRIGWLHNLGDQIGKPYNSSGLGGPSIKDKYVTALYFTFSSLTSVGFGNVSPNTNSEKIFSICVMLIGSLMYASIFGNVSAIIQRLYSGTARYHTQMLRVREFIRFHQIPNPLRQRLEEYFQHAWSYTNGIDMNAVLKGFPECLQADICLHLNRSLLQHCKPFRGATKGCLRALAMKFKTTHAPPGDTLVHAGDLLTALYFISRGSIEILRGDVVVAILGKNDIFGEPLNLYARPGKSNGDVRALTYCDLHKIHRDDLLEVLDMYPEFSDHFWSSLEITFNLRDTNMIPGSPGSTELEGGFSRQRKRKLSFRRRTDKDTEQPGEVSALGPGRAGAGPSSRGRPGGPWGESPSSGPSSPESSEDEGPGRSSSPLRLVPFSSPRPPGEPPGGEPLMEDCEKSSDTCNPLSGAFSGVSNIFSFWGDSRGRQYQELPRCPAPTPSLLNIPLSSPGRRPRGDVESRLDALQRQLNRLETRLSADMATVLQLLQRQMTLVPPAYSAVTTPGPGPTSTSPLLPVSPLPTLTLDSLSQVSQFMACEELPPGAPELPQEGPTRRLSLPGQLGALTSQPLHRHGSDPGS
Sequence of P-gp (ABCB1) (P43245 whole entry, the tested form may be a part): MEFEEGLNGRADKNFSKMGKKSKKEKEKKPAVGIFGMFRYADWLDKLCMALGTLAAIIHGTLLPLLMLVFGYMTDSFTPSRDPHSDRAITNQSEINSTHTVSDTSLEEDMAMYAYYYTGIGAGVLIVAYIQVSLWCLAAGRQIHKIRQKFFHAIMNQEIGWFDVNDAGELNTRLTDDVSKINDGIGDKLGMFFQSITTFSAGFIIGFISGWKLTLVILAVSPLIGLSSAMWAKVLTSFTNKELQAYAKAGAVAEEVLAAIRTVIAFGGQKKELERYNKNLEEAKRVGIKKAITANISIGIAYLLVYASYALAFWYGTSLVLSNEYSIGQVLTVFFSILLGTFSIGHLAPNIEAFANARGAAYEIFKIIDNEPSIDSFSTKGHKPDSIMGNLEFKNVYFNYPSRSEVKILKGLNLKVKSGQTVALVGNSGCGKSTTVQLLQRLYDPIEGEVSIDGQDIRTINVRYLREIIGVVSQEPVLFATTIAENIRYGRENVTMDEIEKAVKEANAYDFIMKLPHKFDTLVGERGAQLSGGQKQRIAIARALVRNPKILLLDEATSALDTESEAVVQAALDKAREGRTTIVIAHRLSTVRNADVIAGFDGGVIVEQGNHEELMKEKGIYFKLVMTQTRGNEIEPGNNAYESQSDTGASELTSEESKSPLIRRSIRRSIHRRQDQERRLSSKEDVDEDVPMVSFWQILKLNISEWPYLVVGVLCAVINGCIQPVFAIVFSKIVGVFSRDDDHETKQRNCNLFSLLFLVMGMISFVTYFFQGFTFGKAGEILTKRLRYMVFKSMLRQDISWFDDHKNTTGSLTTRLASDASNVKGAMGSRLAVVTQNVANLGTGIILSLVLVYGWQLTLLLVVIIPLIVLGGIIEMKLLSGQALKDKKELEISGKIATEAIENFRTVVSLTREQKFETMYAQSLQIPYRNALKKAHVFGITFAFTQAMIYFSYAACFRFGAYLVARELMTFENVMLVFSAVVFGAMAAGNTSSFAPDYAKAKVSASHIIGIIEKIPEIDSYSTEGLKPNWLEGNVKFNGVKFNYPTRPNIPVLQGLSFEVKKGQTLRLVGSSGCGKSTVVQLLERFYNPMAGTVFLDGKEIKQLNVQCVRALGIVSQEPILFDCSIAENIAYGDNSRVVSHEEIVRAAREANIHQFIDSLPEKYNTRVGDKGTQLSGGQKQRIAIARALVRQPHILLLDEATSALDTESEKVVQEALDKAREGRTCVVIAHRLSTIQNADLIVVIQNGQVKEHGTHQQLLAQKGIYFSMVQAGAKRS

SMILES: Cc1ccc([C@H]2C[C@@H]2COc2cc(NCc3nnc(C)s3)nc(C)n2)nc1 [MK-8189]
- Occ [1]: 34%
- Ki [2]: 0.029 nM
- clearance [3]: 9.3 mL/min/kg
- Ratio Ki [4]: > 500000
- solubility [5]: 167 µM (≈ 63.9 µg/mL)
- logD [6]: 2.1
- concentration at 1 h [7]: 16 nM
- PPB [8]: 96%
- K [9]: 8 10^7/M/s
- Ratio Ki [10]: > 500000
- efflux ratio (P-gp (ABCB1)): 2.6
- Ratio Ki [11]: > 500000
- CL free [12]: 260 mL/min/kg
- t1/2 [13]: 4.2 h
- T1/2 [14]: 6.7 min
- concentration at 2.5 h [15]: 17 nM
- Activity [16]: Non-Toxic
- Fu [17]: 8.2%
- Activity (Rattus norvegicus): Dose-Dependent Effect
- Occ [18]: 41%
- Fu [19]: 8.7%
- Ratio Ki [20]: > 500000
- IC50 [21]: 33 µM
- Vd [22]: 1.4 L/kg
- concentration at 2.5 h [23]: 50 nM
- concentration at 1 h [24]: 29 nM
- Ratio Ki [25]: > 500000
- concentration at 2.5 h [26]: 36 nM
- t1/2 [27]: 4.8 h
- Activity [28]: Non-Toxic
- concentration at 1 h [29]: 18 nM
